MC4R ag barr: human MC4R agonism via beta-arrestin; P32245; U2OS MC4R beta-arrestin complementation, luminescence; percent of melanotan II response, DMSO zero; activation, % at 8.9 µM; 360,000 compounds, 0.98% hits; AID 540308;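 active = activation above a per-plate cutoff, the mean activation of sample wells on that plate plus 3 SD, cut at about 8% in these data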
TLR9-MyD88 block: TLR9-MyD88 interaction inhibition | 340,000 compounds, 0.21% hits | CHO BLA complementation TLR9-MyD88, CCF4 FRET ratio | Q9NR96+Q99836 | inhibition, % at 4.98 µM;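 active = inhibition above the mean over all tested compounds plus 3 SD, cut at about 21% in these data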;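 note: 0% = DMSO only wells and 100% = clavulanate BLA inhibitor control wells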
MC4R antag cAMP: blocks human MC4R cAMP signaling | inhibition, % at 6.5 µM | 360,000 compounds, 0.48% hits | MC4R-expressing cells, MTII-stimulated cAMP, LANCE TR-FRET;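 active = inhibition above its plate's cutoff, the mean of tested wells on that plate plus 3 SD, cut at about 29% in these data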;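 note: 0% = Melanotan II alone and 100% = Melanotan II plus saturating MCL0020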
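System – human MC4R-expressing U2OS cells · Also added – Melanotan II · Dosing – one concentration, 6.5 µM nominal · Timing – 30-min compound, 1-h challenge, 1-h detection, room temperature · Measured by – Eu-cAMP/anti-cAMP TR-FRET, emission 671 nm · Replicates – singlicate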
beta cell repl: induces beta-cell replication in MIN6 cells; 330,000 compounds, 0.29% hits; MIN6 cells proliferation, ATPlite luminescence, 48 h; cells starved in 0.2% serum; 100% = growth in 10% serum; AID 2380; proliferation, % at 10 µM;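 active = compounds whose signal lies at least 3.5 SD above the mean of all wells on their plate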;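 note: 0% = DMSO-treated cells in low-serum medium and 100% = 10% serum control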
NOD2-RIPK2 inh: NOD2-RIPK2 protein interaction inhibition | AID 624267 | inhibition, % at 4.98 µM | O43353 | 360,000 compounds, 0.38% hits | CHO BLA complementation NOD2-RIPK2, CCF4 ratio; in the data active = inhibition above about 21%;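 note: 0% = vehicle only and 100% = reference blocker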
TLR4-MyD88 BLA: TLR4-MyD88 interaction inhibition in cells. HeLa CL3-4 TLR4/MyD88 BLA complementation, FRET ratio. 200,000 compounds, 0.18% hits. inhibition, % at 8.4 µM; in the data active = inhibition above about 25%;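 note: 0% = vehicle and 100% = reference inhibitor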
TLR9-MyD88 cf: TLR9-MyD88 interaction inhibition, confirmation | shares compounds with TLR9-MyD88 block | CHO TLR9/MyD88 BLA complementation, CCF4 FRET ratio | 680 compounds, 51% hits | inhibition, % at 4.98 µM | AID 540250;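 active = mean inhibition across three repeats above about 21% taken from the earlier screen, limit read from the data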;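 note: blue over green emission ratio reports constitutive TLR9 MyD88 association via BLA complementation; 0% = DMSO vehicle wells and 100% = clavulanate BLA inhibitor wells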
Target sequence (Q9NR96 whole entry, looked up): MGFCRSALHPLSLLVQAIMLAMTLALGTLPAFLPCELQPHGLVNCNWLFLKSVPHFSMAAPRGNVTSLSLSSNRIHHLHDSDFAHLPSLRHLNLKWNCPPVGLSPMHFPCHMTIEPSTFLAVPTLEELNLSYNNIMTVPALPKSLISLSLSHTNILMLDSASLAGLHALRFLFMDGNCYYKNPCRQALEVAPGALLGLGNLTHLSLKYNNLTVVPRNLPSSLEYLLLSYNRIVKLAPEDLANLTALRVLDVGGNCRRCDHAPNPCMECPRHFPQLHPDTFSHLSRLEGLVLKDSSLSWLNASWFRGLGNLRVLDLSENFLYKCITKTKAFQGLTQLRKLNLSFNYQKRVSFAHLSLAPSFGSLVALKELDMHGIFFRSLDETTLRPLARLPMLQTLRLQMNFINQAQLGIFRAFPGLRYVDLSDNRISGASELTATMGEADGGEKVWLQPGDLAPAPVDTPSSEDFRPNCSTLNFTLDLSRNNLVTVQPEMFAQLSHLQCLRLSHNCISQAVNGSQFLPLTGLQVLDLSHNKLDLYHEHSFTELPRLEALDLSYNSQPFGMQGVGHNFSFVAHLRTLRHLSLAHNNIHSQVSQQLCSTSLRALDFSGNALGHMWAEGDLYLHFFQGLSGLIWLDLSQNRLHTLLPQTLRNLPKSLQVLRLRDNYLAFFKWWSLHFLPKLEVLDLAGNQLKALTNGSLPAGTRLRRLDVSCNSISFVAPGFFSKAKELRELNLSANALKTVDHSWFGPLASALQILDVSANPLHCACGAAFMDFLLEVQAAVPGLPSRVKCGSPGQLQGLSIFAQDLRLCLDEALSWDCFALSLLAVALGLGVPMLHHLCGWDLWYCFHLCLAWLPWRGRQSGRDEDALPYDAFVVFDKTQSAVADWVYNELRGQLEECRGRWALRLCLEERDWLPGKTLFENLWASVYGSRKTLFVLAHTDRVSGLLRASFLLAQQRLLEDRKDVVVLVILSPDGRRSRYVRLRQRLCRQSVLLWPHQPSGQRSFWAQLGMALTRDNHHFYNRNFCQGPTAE
BLA nonselective: counter-screen for TLR9-MyD88 inhibitors: non-selective beta-lactamase inhibitors; shares compounds with TLR9-MyD88 block; AID 540251; CHO-BLA cells, CCF4 FRET ratio, BLA reporter; inhibition, % at 4.98 µM; 680 compounds, 7% hits;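 active = mean inhibition above a 50% cutoff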;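 note: counterscreen of TLR9-MyD88 hits on CMV-driven BLA in CHO-K1 cells; 0% = DMSO alone and 100% = clavulanate blocking BLA; higher means less blue over green ratio so more BLA blockade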
TLR9 CHO tox: counter-screen for TLR9-MyD88 inhibitors: cytotoxicity in CHO cells. shares compounds with TLR9-MyD88 block. luminescence. inhibition, % at 4.98 µM. 680 compounds, 39% hits. AID 588336; in the data active = inhibition above about 11%
An asterisk follows results filed as active; . = no result given. An excerpt weighted towards active compounds, which were near 2.1% of everything screened.

SMILES	MC4R ag barr	TLR9-MyD88 block	MC4R antag cAMP	beta cell repl	NOD2-RIPK2 inh	TLR4-MyD88 BLA	TLR9-MyD88 cf	BLA nonselective	TLR9 CHO tox
CC1CCN(c2ccc3c(c2)S(=O)(=O)c2ccccc2C3=O)CC1	0.4	32.0*	0.1	2.1	19.3	.	22.0*	23.6	4.8
CC(C)Nc1nc(Nc2ccccc2Cl)c2sccc2n1	-1.1	.	15.1	.	3.9	.	.	.	.
Cc1ccsc1-c1ccnc(-n2cccc2)n1	-0.1	-3.8	3.1	-2.0	-0.9	11.1	.	.	.
C/C(=N/NS(=O)(=O)c1ccc(C)cc1)c1ccc(NC(=O)C(F)(F)F)cc1	-1.5	21.5*	-4.1	0.0	3.3	-6.0	9.2	9.4	-0.9
CCc1nc2c(OCCn3cccc3)cccn2c1N(C=O)Cc1ccccc1	0.3	.	4.2	.	0.4	.	.	.	.
O=CN1CCN(C(=O)c2ccccc2Cl)CC1	-0.8	43.7*	11.3	-2.0	-5.4	-2.2	-5.5	-5.4	-2.5
Cc1cc2nc3c(=O)n(C4CCCCC4)c(=O)[nH]c3nc2cc1N	-3.8	27.9*	-8.5	.	6.3	11.9	19.6	25.0	-0.3
O=c1c2cc(C(F)(F)F)ccc2sn1-c1ccccc1	-2.5	23.3*	-3.7	.	-2.5	.	25.6*	-4.7	58.3*
COc1cc(NC(=O)Cn2ncc(Cl)c(Cl)c2=O)c(C)cc1[N+](=O)[O-]	-1.8	21.0*	-54.8	.	12.5	18.3	23.4*	18.8	98.1*
CN(c1ccccc1)S(=O)(=O)c1cccc(NC(=O)CSc2nccc(=O)[nH]2)c1	-0.6	-6.1	6.7	-1.1	-1.6	.	.	.	.
Cc1ccc(S(=O)(=O)c2ccc([N+](=O)[O-])o2)cc1	-3.2	44.3*	88.4*	.	93.0*	.	50.8*	18.7	98.8*
O=S(=O)(NC1CCc2ccccc21)c1ccccc1 (centres undefined)	0.4	-10.0	3.7	.	-4.4	.	.	.	.
CC(=N/O)/C(C)=N\NC(=O)c1ccccn1	-2.2	53.5*	-0.5	-1.9	5.6	7.3	3.6	4.6	6.0
COc1ccc(NC(=O)C2=C(C)NC(=O)NC2c2cccc(OC)c2OC)c(OC)c1 (centres undefined)	1.0	4.0	-2.5	-3.8	5.3	4.1	.	.	.
Cc1ccc(N2C(=O)NC(NS(=O)(=O)c3ccc(C)cc3)(C(F)(F)F)C2=O)cc1 (centres undefined)	-0.5	20.9*	2.8	-3.8	-5.4	.	-1.8	-3.7	1.6
COc1cc(OC)c(OC)cc1/C=C(\C#N)C(=O)NCc1cccs1	-1.1	-8.3	0.6	5.0	0.6	.	.	.	.
O=C1Cc2ccccc2C(=O)N1c1ccccc1	0.5	31.4*	23.8	-2.0	-7.3	.	42.5*	45.5	6.2
Cc1ccc(N2C(=O)Nc3ccc(Br)cc3C2(O)C(=O)NCCN(C)C)cc1C (centres undefined)	-2.6	4.7	2.6	-2.0	0.2	.	.	.	.
OCCN1CCN(CC(O)COc2ccc(C34CC5CC(CC(C5)C3)C4)cc2)CC1 (centres undefined)	4.8	21.8*	4.1	-5.9	4.6	-4.5	5.0	5.4	40.0*
Cc1ccccc1N=CC1=C(O)c2ccccc2C1=O	5.9	-8.8	-4.2	-4.4	-2.8	-10.5	.	.	.
CCC(=O)OCCNc1cc(Sc2nccn2C)c2nonc2c1[N+](=O)[O-]	-3.4	23.6*	-23.5	.	15.0	23.8	69.4*	27.7	100.6*
Cc1cccc(N2C(=O)/C(=C\c3ccc(OC(F)F)cc3)c3ccccc3C2=O)c1	1.0	50.1*	-3.0	0.0	-3.2	16.6	45.2*	47.2	0.3
CCn1c(/C=C/c2cc[n+](C)cc2)nc2ccccc21	-1.4	23.7*	-8.7	-2.1	17.5	.	12.0	15.0	-0.6
O=C(COC(=O)COc1ccc(Cl)cc1Br)NC1CC1	-1.6	-6.5	6.4	-1.3	7.2	.	.	.	.
COC(=O)Cn1c2ccc(OC)cc2c2nc3ccccc3nc21	0.7	-3.0	-4.1	1.4	0.8	-21.8	.	.	.
SMILES	MC4R ag barr	TLR9-MyD88 block	MC4R antag cAMP	beta cell repl	NOD2-RIPK2 inh	TLR4-MyD88 BLA	TLR9-MyD88 cf	BLA nonselective	TLR9 CHO tox
CCN1C(=O)/C(=C\N2CCN(C)CC2)SC1=S	0.2	-0.2	-6.6	1.9	-2.8	-4.1	.	.	.
COC1C=CC=C(C)C(=O)NC2=CC(=O)C(N)=C(CC(C)CC(OC)C(O)C(C)C=C(C)C1OC(N)=O)C2=O (centres undefined)	-2.8	24.3*	-26.3	.	12.8	.	2.4	-3.6	85.3*
N#Cc1ccc2c(=O)n(-c3ccccc3)sc2c1	-3.5	38.7*	12.9	.	-0.4	.	17.7	-3.4	95.9*
Oc1c(N=Nc2ccccn2)ccc2ccccc12	-5.5	23.6*	10.1	-6.1	15.2	13.0	15.2	1.7	98.7*
O=C(COC(=O)CC1CCCCC1)Nc1c(Cl)cccc1Cl	1.5	-10.9	7.6	1.7	-0.1	.	.	.	.
CCC(C)(C(=O)NC1CCCC1)N(C(=O)CC1NC(=O)NC1=O)c1c(C)n(C)n(-c2ccccc2)c1=O (centres undefined)	-0.7	-13.9	-0.7	2.0	-2.5	9.1	.	.	.
O=C(Cn1ncc2c1-c1ccccc1OC2)N1CCc2ccccc21	-0.2	4.1	3.4	-4.3	8.4	-1.3	.	.	.
CC1CCN(C(=O)Cn2nnc(-c3ccc(C(C)C)cc3)n2)CC1	-0.2	-4.7	10.7	-2.4	3.5	.	.	.	.
CCOC(=O)c1[nH]c2ccccc2c1NC(=O)c1ccc2c(c1)OCO2	1.4	-8.3	-1.1	3.1	-12.4	1.4	.	.	.
Cn1c(O)c(/C=N/NC(=O)c2cc3ccccc3cc2O)c2ccccc21	-4.2	30.9*	7.2	-4.0	17.4	.	22.6*	16.1	25.3*
NC(=O)C1CCN(c2ccc3c(c2)S(=O)(=O)c2ccccc2C3=O)CC1	-2.3	22.9*	-6.0	-0.6	1.3	.	6.1	5.1	0.0
CCN(CC)C(=O)CSc1nc2ncc(Br)cc2[nH]1	-1.7	-18.4	0.9	3.6	2.2	0.8	.	.	.
O=C(Nc1ccc(F)cc1F)c1ccc2nc(N3CCOCC3)sc2c1	-1.9	-0.7	8.8	-0.9	-13.9	.	.	.	.
COC(=O)c1sc(NC(=O)CSc2nc3cccnc3n2C)nc1C	3.2	2.7	18.5	-3.8	-11.1	.	.	.	.
COC(=O)c1ccc(Cn2c(O)c(N=O)c3ccccc32)o1	0.2	25.6*	-1.3	-1.0	2.1	-3.0	7.7	7.4	3.4
CS(=O)(=O)c1cnc(-c2cccnc2)nc1N	-0.2	21.8*	15.8	-2.8	-12.3	-2.2	0.5	-1.4	5.9

Source: PubChem
